Key:
[1] = molecular target: T1, Sterol O-acyltransferase 1 (Rattus norvegicus) (UniProt O70536); experiment: Tested in vitro for acyl coenzyme A:cholesterol acyltransferase (ACAT) activity in rat liver microsome at a concentration of 1 micro g/mL; type: microsomes
T1 sequence (whole entry): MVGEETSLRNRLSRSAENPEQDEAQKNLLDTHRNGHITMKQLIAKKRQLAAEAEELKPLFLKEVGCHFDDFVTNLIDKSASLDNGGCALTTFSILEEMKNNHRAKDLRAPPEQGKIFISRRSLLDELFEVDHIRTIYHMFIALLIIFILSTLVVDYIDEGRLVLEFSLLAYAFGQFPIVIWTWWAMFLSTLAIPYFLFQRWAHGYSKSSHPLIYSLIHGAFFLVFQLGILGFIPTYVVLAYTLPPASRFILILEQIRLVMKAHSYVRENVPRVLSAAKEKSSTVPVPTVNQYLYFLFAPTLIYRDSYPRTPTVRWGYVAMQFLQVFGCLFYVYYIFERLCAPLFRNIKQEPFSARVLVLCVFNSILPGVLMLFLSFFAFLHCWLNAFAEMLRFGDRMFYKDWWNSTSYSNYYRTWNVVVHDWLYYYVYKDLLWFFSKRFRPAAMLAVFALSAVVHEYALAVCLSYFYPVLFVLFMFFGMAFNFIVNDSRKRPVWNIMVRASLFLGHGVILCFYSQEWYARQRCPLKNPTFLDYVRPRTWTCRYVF
Procedure, shortened: (§1)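 Enzyme source was hepatic microsomes from cholesterol-fed rats, 60 μg microsomal protein per reaction, with 90 μM radiolabeled oleoyl-CoA. Cholesterol ester formed was separated by TLC and quantified by scintillation counting. Compounds were tested at a single fixed concentration of 1 or 10 μg/mL, and results were given as percent inhibition of enzyme activity.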

[2] = molecular target: T2, Sterol O-acyltransferase 1 (Rattus norvegicus, UniProt O70536); experiment: Inhibition of acyl coenzyme A:cholesterol acyltransferase (ACAT) activity in rat liver microsome; type: microsomes
T2 sequence (O70536 whole entry): T1 sequence (whole entry)
Procedure, shortened: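 The assay used rat hepatic microsomes from cholesterol-fed animals (60 μg protein) and 90 μM radiolabeled oleoyl-CoA. Cholesterol ester product was resolved by TLC and counted by scintillation. IC50 was the concentration inhibiting 50% of enzyme activity.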

[3] = tested on: Rattus norvegicus; experiment: Tested in vivo for anti-hypercholesterolaemic activity in male Sprague-Dawley rat.; type: functional
Procedure, shortened: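 Compound was given at 0.03% w/w in the diet (about 30 mg/kg/day). Basal-diet rats (n = 4) gave a baseline that was subtracted. Plasma cholesterol was measured enzymatically, and the result was expressed as percent change versus undosed controls.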

[4] = molecular target: T1, Sterol O-acyltransferase 1 (Rattus norvegicus); experiment: Tested in vitro for Acyl coenzyme A:cholesterol acyltransferase (ACAT) activity in rat liver microsome at a concentration of 1 micro g/mL
[5] = molecular target: T1, Sterol O-acyltransferase 1 (Rattus norvegicus); experiment: In vitro acyl coenzyme A:cholesterol acyltransferase (ACAT) activity in rat liver microsome at a concentration of 10 micro g/mL; type: microsomes; procedure, shortened: as §1

Structure (SMILES) | inhibition [1] [%] | IC50 [2] [µM] | inhibition [4] [%] | inhibition [5] [%] | Change [3] [%]
c1ccc(-c2nc(SCC3CCCCC3)[nH]c2-c2ccccc2)cc1 | 95 | 0.1 |  |  | -92
Cc1cccc(-c2nc(SC[C@H]3C[C@@](C)(O)CC(=O)O3)[nH]c2-c2cccc(C)c2)c1.Cc1cccc(-c2nc(SC[C@H]3C[C@](C)(O)CC(=O)O3)[nH]c2-c2cccc(C)c2)c1 | 94 | 0.064 |  |  | -64
CCOC(CCSc1nc(-c2ccccc2)c(-c2ccccc2)[nH]1)OCC | 95 | 0.069 |  |  | 4
c1ccc(-c2nc(SCCCC3OCCCO3)[nH]c2-c2ccccc2)cc1 | 96 | 0.047 |  |  | -57
c1ccc(-c2nc(SCC3OCCCO3)[nH]c2-c2ccccc2)cc1 |  | 0.18 |  | 97 | -10
CCOC(CSc1nc(-c2ccccc2)c(-c2ccccc2)[nH]1)OCC |  | 0.25 |  | 99 | -37
c1ccc(-c2nc(SCC3OCCO3)[nH]c2-c2ccccc2)cc1 | 98 | 0.53 |  |  | -29
c1ccc(-c2nc(SCC3CCCCO3)[nH]c2-c2ccccc2)cc1 (stereo not given) | 92 | 0.21 |  |  | -38

Second part, led by results:

inhibition [1] [%] | IC50 [2] [µM] | inhibition [4] [%] | inhibition [5] [%] | Structure (SMILES) | Change [3] [%]
 |  | 85 |  | CO[C@]1(C)C[C@H](O)C[C@@H](CSc2nc(-c3ccccc3)c(-c3ccccc3)[nH]2)O1 | 
94 | 0.1 |  |  | CC1(C)CC(=O)OC(CSc2nc(-c3ccccc3)c(-c3ccccc3)[nH]2)C1 (stereo not given) | -17
 | 0.74 |  | 95 | O=C1CCCC(CSc2nc(-c3ccccc3)c(-c3ccccc3)[nH]2)O1 (stereo not given) | 16
 | 0.14 |  | 98 | C[C@]1(O)CC(=O)OC(CSc2nc(-c3ccccc3)c(-c3ccccc3)[nH]2)C1 (stereo not given in full) | -35
 | 0.2 |  | 98 | CC1=CC(=O)OC(CSc2nc(-c3ccccc3)c(-c3ccccc3)[nH]2)C1 (stereo not given) | 27
 | 0.17 |  | 98 | C[C@@]1(O)CC(=O)OC(CSc2nc(-c3ccccc3)c(-c3ccccc3)[nH]2)C1 (stereo not given in full) | -105

Reference: ChEMBL document CHEMBL1125365, “Acyl-CoA:cholesterol O-acyl transferase (ACAT) inhibitors. 1. 2-(Alkylthio)-4,5-diphenyl-1H-imidazoles as potent inhibitors of ACAT” (J Med Chem, 1992)
